Assay results from PMC11406440 (Food and chemical toxicology : an international journal …, 2024).
“And” between values parts separate entries of the source, which are not always exact repeats. Equal entries are not always repeated. “Also recorded” adds a separate entry of the source.

What was measured:
[1] = system: B6C3F1 mice; test: Histopathology; assay type: in vivo; details: for Liver: bile, increased, hepatocyte, minimal (incidence) / Liver: hypertrophy, hepatocyte, marked (incidence) / Liver: infiltrate, mononuclear cell, mild (incidence) / Liver: infiltrate, mononuclear cell, minimal (incidence) / Liver: necrosis, mild (incidence) / Liver: necrosis, minimal (incidence) / Liver: pigment macrophage, minimal (incidence) / Spleen: decreased cellularity, lymphocyte, mild (incidence): mice affected of 5
In short: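 Female B6C3F1 mice (5/group) received 25 μl/ear of acetone vehicle or 1.25–5% w/v test compound daily on both ears for 28 days, with necropsy about 24 h later. Liver, half spleen, half ear pinna and right kidney were fixed in 10% formalin, paraffin-embedded, cut at 5 μm and H&E-stained. A veterinary pathologist scored them per STP guideline, grades 1 (minimal) to 5 (severe).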

[2] = system: ear; test: Skin; assay type: in vivo, B6C3F1 mice; details: 28 days
In short: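 Mice were dosed daily on both ears (25 μl/ear; acetone vehicle or 1.25, 2.5, 5% w/v) for 28 days. Half an ear pinna or the caudate liver lobe was homogenized in Buffer RLT, and total RNA was column-isolated with DNase treatment. TaqMan qPCR gave relative fold change (2−ΔΔCT) versus vehicle controls, normalized to β-actin. Liver used 4–5 mice/group, one-way ANOVA/Dunnett or Kruskal-Wallis/Dunn.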

[3] = system: dLN cells; test: Draining lymph node; assay type: in vivo, B6C3F1 mice; details: 28 days
In short: (§1)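 Female B6C3F1 mice (5/group) received 25 μl/ear of acetone vehicle or 1.25, 2.5 or 5% w/v test compound on the dorsal surface of each ear, once daily for 28 days. They were euthanized about 24 h later. Single-cell suspensions were made from both auricular dLNs, half a spleen or one ear pinna. Cells were Fc-blocked (anti-CD16/32), stained with surface antibody cocktails and acquired on an LSR II, with FMO gating controls.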

[4] = system: spleen cells; test: Spleen immune phenotyping by flow cytometry; assay type: in vivo, B6C3F1 mice; details: 28 days; for Spleen B-cells frequency / Spleen B-cells number / Spleen CD4+ frequency / Spleen CD4+ number / Spleen CD8+ frequency / Spleen CD8+ number / Spleen CD11b + Ly6C+ frequency / Spleen CD11b + Ly6C+ number / Spleen CD11b + Ly6C- frequency / Spleen CD11b + Ly6C- number / Spleen CD11b+ frequency / Spleen CD11b+ number / Spleen CD86 B-cells / Spleen CD86 DCs / Spleen Cellularity / Spleen Dendritic Cells frequency / Spleen Dendritic Cells number / Spleen MHCII B-cells / Spleen MHCII DCs / Spleen NK frequency / Spleen NK number / Spleen Neutrophils frequency / Spleen Neutrophils number: mean ± SE
In short: as §1

[5] = system: NK cell function; test: NK assay; assay type: in vivo, mice; details: any effector to target ratios
[6] = 28 days of 20 mg/kg/d oral gavage, female mice; ref Narizzano et al., 2021; cited from earlier work
[7] = female rats, 14-days of 10 mg/kg/day oral exposure; ref Butenhoff et al., 2009; cited from earlier work

O=S(=O)(O)C(F)(F)C(F)(F)C(F)(F)C(F)(F)C(F)(F)C(F)(F)F [PFHxS, Perfluorohexane sulfonic acid]
Liver: bile, increased, hepatocyte, minimal (incidence) ([1]; 1.25% PFHxS, 28 days): 5/5 and 5
Liver: hypertrophy, hepatocyte, marked (incidence) ([1]; 1.25% PFHxS, 28 days): 5
Liver: infiltrate, mononuclear cell, mild (incidence) ([1]; 1.25% PFHxS, 28 days): 1/5 and 1
Liver: infiltrate, mononuclear cell, minimal (incidence) ([1]; 1.25% PFHxS, 28 days): 2/5 and 2
Liver: necrosis, mild (incidence) ([1]; 1.25% PFHxS, 28 days): 2/5 and 2
Liver: necrosis, minimal (incidence) ([1]; 1.25% PFHxS, 28 days): 3/5 and 3
Liver: pigment macrophage, minimal (incidence) ([1]; 1.25% PFHxS, 28 days): 4/5 and 4
Spleen: decreased cellularity, lymphocyte, mild (incidence) ([1]; 1.25% PFHxS, 28 days): 2/5 and 2
Liver: bile, increased, hepatocyte, minimal (incidence) ([1]; 2.5% PFHxS, 28 days): 5/5 and 5
Liver: hypertrophy, hepatocyte, marked (incidence) ([1]; 2.5% PFHxS, 28 days): 5
Liver: infiltrate, mononuclear cell, mild (incidence) ([1]; 2.5% PFHxS, 28 days): 0
Liver: infiltrate, mononuclear cell, minimal (incidence) ([1]; 2.5% PFHxS, 28 days): 2/5 and 2
Liver: necrosis, mild (incidence) ([1]; 2.5% PFHxS, 28 days): 1/5 and 1
Liver: necrosis, minimal (incidence) ([1]; 2.5% PFHxS, 28 days): 4/5 and 4
Liver: pigment macrophage, minimal (incidence) ([1]; 2.5% PFHxS, 28 days): 5/5 and 5
Spleen: decreased cellularity, lymphocyte, mild (incidence) ([1]; 2.5% PFHxS, 28 days): 4/5 and 4
Liver: bile, increased, hepatocyte, minimal (incidence) ([1]; 5% PFHxS, 28 days): 5/5 and 5
Liver: hypertrophy, hepatocyte, marked (incidence) ([1]; 5% PFHxS, 28 days): 5
Liver: infiltrate, mononuclear cell, mild (incidence) ([1]; 5% PFHxS, 28 days): 0
Liver: infiltrate, mononuclear cell, minimal (incidence) ([1]; 5% PFHxS, 28 days): 1/5 and 1
Liver: necrosis, mild (incidence) ([1]; 5% PFHxS, 28 days): 1/5 and 1
Liver: necrosis, minimal (incidence) ([1]; 5% PFHxS, 28 days): 4/5 and 4
Liver: pigment macrophage, minimal (incidence) ([1]; 5% PFHxS, 28 days): 4/5 and 4
Spleen: decreased cellularity, lymphocyte, mild (incidence) ([1]; 5% PFHxS, 28 days): 5/5 and 5
Skin irritation at the site of application ([1]; PFHxS dermal exposure): no skin irritation
Skin histopathology at the dosing site ([1]; PFHxS dermal, 28 days): No microscopic abnormalities; also recorded: no histopathological changes
Skin Serpine1 gene expression, fold increase ([2]; 1.25% PFHxS): 3 fold
Skin Il-1β gene expression ([2]; 1.25-5% PFHxS): no significant changes
Skin Pparα gene expression ([2]; 1.25-5% PFHxS): no change
Skin barrier gene Flg2 expression ([2]; 1.25-5% PFHxS): No changes
Skin barrier gene Itgbl1 expression ([2]; 1.25-5% PFHxS): No changes
Skin barrier gene Krt10 expression ([2]; 1.25-5% PFHxS): No changes
Skin barrier gene Krt14 expression ([2]; 1.25-5% PFHxS): No changes
Skin Serpine1 gene expression, fold increase ([2]; 2.5% PFHxS): 4 fold
Skin barrier gene Lor expression ([2]; 2.5%, 5% PFHxS): Increases
Skin Cxcl1 gene expression, fold increase ([2]; 5% PFHxS): 5 fold
Skin Il-6 gene expression, fold increase ([2]; 5% PFHxS): 2 fold
Skin Pparγ gene expression ([2]; 5% PFHxS): decrease
Skin Pparδ gene expression ([2]; 5% PFHxS): increase
Skin S100a8 gene expression, fold increase ([2]; 5% PFHxS): 9 fold
Skin Serpine1 gene expression, fold increase ([2]; 5% PFHxS): 4 fold
Skin Tslp gene expression, fold increase ([2]; 5% PFHxS): 33 fold
Skin barrier gene Flg expression ([2]; 5% PFHxS): Increases
dLN CD4+ T cell number ([3]; 1.25%, 2.5%, and 5% PFHxS): significant decrease
dLN CD8+ T cell frequency ([3]; 2.5%, 5% PFHxS): increase
dLN eosinophil frequency and number ([3]; 2.5%, 5% PFHxS): increase
dLN mean fluorescence intensity of CD86 on B cells ([3]; 5% PFHxS): increase
dLN mean fluorescence intensity of MHCII on B cells ([3]; 5% PFHxS): increase
dLN total DC number ([3]; 5% PFHxS): increase
Spleen B-cells frequency ([4]; 1.25% PFHxS): 31.48 ± 0.59%
Spleen B-cells number ([4]; 1.25% PFHxS): 2.50 ± 0.38 x 10^7
Spleen CD4+ frequency ([4]; 1.25% PFHxS): 24.60 ± 0.70%
Spleen CD4+ number ([4]; 1.25% PFHxS): 1.95 ± 0.30 x 10^7
Spleen CD8+ frequency ([4]; 1.25% PFHxS): 15.12 ± 0.73%
Spleen CD8+ number ([4]; 1.25% PFHxS): 11.70 ± 1.45 x 10^6
Spleen CD11b + Ly6C+ frequency ([4]; 1.25% PFHxS): 1.11 ± 0.09%
Spleen CD11b + Ly6C+ number ([4]; 1.25% PFHxS): 9.05 ± 1.59 x 10^5
Spleen CD11b + Ly6C- frequency ([4]; 1.25% PFHxS): 2.63 ± 0.16 %
Spleen CD11b + Ly6C- number ([4]; 1.25% PFHxS): 21.00 ± 3.46 x 10^5
Spleen CD11b+ frequency ([4]; 1.25% PFHxS): 3.90 ± 0.21%
Spleen CD11b+ number ([4]; 1.25% PFHxS): 3.13 ± 0.51 x 10^6
Spleen CD86 B-cells ([4]; 1.25% PFHxS): 341.20 ± 16.00 MFI
Spleen CD86 DCs ([4]; 1.25% PFHxS): 1733.80 ± 46.13 MFI
Spleen Cellularity ([4]; 1.25% PFHxS): 7.91 ± 1.16 x 10^7
Spleen Dendritic Cells frequency ([4]; 1.25% PFHxS): 3.33 ± 0.32%
Spleen Dendritic Cells number ([4]; 1.25% PFHxS): 2.70 ± 0.48 x 10^6
Spleen MHCII B-cells ([4]; 1.25% PFHxS): 1334.60 ± 89.70 MFI
Spleen MHCII DCs ([4]; 1.25% PFHxS): 4141.40 ± 112.06 MFI
Spleen NK frequency ([4]; 1.25% PFHxS): 2.52 ± 0.17%
Spleen NK number ([4]; 1.25% PFHxS): 20.00 ± 3.26 x 10^5
Spleen Neutrophils frequency ([4]; 1.25% PFHxS): 1.76 ± 0.14%
Spleen Neutrophils number ([4]; 1.25% PFHxS): 14.00 ± 2.38 x 10^5
Spleen eosinophils frequency and number ([4]; 1.25%, 2.5%, 5% PFHxS): decrease
Spleen B-cells frequency ([4]; 2.5% PFHxS): 32.48 ± 0.37%
Spleen B-cells number ([4]; 2.5% PFHxS): 1.62 ± 0.19 x 10^7
Spleen CD4+ frequency ([4]; 2.5% PFHxS): 26.26 ± 0.79 %
Spleen CD4+ number ([4]; 2.5% PFHxS): 1.30 ± 0.13 x 10^7
Spleen CD8+ frequency ([4]; 2.5% PFHxS): 16.74 ± 0.56 %
Spleen CD8+ number ([4]; 2.5% PFHxS): 8.25 ± 0.73 x 10^6
Spleen CD11b + Ly6C+ frequency ([4]; 2.5% PFHxS): 0.72 ± 0.11 %
Spleen CD11b + Ly6C+ number ([4]; 2.5% PFHxS): 3.77 ± 0.85 x 10^5
Spleen CD11b + Ly6C- frequency ([4]; 2.5% PFHxS): 2.21 ± 0.13 %
Spleen CD11b + Ly6C- number ([4]; 2.5% PFHxS): 11.20 ± 1.52 x 10^5
Spleen CD11b+ frequency ([4]; 2.5% PFHxS): 3.07 ± 0.21 %
Spleen CD11b+ number ([4]; 2.5% PFHxS): 1.56 ± 0.24 x 10^6
Spleen CD86 B-cells ([4]; 2.5% PFHxS): 280.80 ± 10.49 MFI
Spleen CD86 DCs ([4]; 2.5% PFHxS): 1677.40 ± 60.65 MFI
Spleen Cellularity ([4]; 2.5% PFHxS): 4.99 ± 0.55 x 10^7
Spleen Dendritic Cells frequency ([4]; 2.5% PFHxS): 3.36 ± 0.48%
Spleen Dendritic Cells number ([4]; 2.5% PFHxS): 1.71 ± 0.33 x 10^6
Spleen MHCII B-cells ([4]; 2.5% PFHxS): 1235.60 ± 111.64 MFI
Spleen MHCII DCs ([4]; 2.5% PFHxS): 4003.00 ± 145.61 MFI
Spleen NK frequency ([4]; 2.5% PFHxS): 2.19 ± 0.06 %
Spleen NK number ([4]; 2.5% PFHxS): 10.90 ± 1.04 x 10^5
Spleen Neutrophils frequency ([4]; 2.5% PFHxS): 1.69 ± 0.21%
Spleen Neutrophils number ([4]; 2.5% PFHxS): 8.87 ± 2.15 x 10^5
Spleen B-cells frequency ([4]; 5% PFHxS): 30.06 ± 0.55 %
Spleen B-cells number ([4]; 5% PFHxS): 1.11 ± 0.15 x 10^7
Spleen CD4+ frequency ([4]; 5% PFHxS): 26.90 ± 0.70 %
Spleen CD4+ number ([4]; 5% PFHxS): 0.99 ± 0.12 x 10^7
Spleen CD8+ frequency ([4]; 5% PFHxS): 18.12 ± 0.59 %
Spleen CD8+ number ([4]; 5% PFHxS): 6.58 ± 0.73 x 10^6
Spleen CD11b + Ly6C+ frequency ([4]; 5% PFHxS): 0.68 ± 0.13 %
Spleen CD11b + Ly6C+ number ([4]; 5% PFHxS): 2.52 ± 0.56 x 10^5
Spleen CD11b + Ly6C- frequency ([4]; 5% PFHxS): 1.69 ± 0.13 %
Spleen CD11b + Ly6C- number ([4]; 5% PFHxS): 6.28 ± 0.91 x 10^5
Spleen CD11b+ frequency ([4]; 5% PFHxS): 2.49 ± 0.24 %
Spleen CD11b+ number ([4]; 5% PFHxS): 0.93 ± 0.15 x 10^6
Spleen CD86 B-cells ([4]; 5% PFHxS): 302.60 ± 14.79 MFI
Spleen CD86 DCs ([4]; 5% PFHxS): 1754.60 ± 67.69 MFI
Spleen Cellularity ([4]; 5% PFHxS): 3.68 ± 0.45 x 10^7
Spleen Dendritic Cells frequency ([4]; 5% PFHxS): 3.34 ± 0.31%
Spleen Dendritic Cells number ([4]; 5% PFHxS): 1.26 ± 0.20 x 10^6
Spleen MHCII B-cells ([4]; 5% PFHxS): 1093.20 ± 94.51 MFI
Spleen MHCII DCs ([4]; 5% PFHxS): 3854.60 ± 88.79 MFI
Spleen NK frequency ([4]; 5% PFHxS): 1.71 ± 0.17 %
Spleen NK number ([4]; 5% PFHxS): 6.35 ± 0.96 x 10^5
Spleen Neutrophils frequency ([4]; 5% PFHxS): 2.51 ± 0.34 %
Spleen Neutrophils number ([4]; 5% PFHxS): 9.14 ± 1.54 x 10^5
NK cell function [5]: No significant decreases
Serum level [6]: 35000 ng/mL
Serum concentration [7]: 42000 ng/mL
